The values below come from ChEMBL document CHEMBL1155242, “Radiolabeled 5-iodo-3'-O-(17beta-succinyl-5alpha-androstan-3-one)-2'-deoxyuridine and its 5'-monophosphate for imaging and therapy of androgen receptor-positive cancers: synthesis and biological evaluation” (J Med Chem, 2009).

A value given as a limit tells only on which side of the number the result lay.

Data set [1] relates to OVCAR-3. Description: Antitumor activity against human OVCAR-3 cells xenografted in athymic NCr mouse assessed as reduction of tumor size in peritoneum at 180 uCi, ip administered 9 days after tumor implantation as six fractionated doses every 4 days measured after 2 weeks of last dose by gamma counting. In kind it is functional. Also noted: scale not given: the % may be the effect or the level left. Put shortly:
(§1)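 OVCAR-3 ip xenografts in athymic mice; six fractionated ip doses every 4 days, total 180 μCi/mouse, with PBS or vehicle ip controls. Nonadherent tumor cells recovered by peritoneal lavage at necropsy, counted and pellet-weighed.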

Data set [2] is described as follows: Biodistribution in […] in athymic NCr mouse xenografted with human OVCAR-3 cells at 45 uCi, ip after 72 hrs by gamma counting. The data set is classed as ADME, organism-based. The note with it: in vivo. Put shortly: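 Athymic NCr-nu/nu mice with ip OVCAR-3; 45 μCi given ip without prior SSKI. Whole-body planar imaging at 72 h with region-of-interest analysis as percent of whole-body activity; peritoneal lavage cells and ascites counted.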
On the technique in general: A xenograft is tissue or cells of one species grown in another, often human tumour cells in immunodeficient mice.

In data set [3] the test system is LNCaP. Description: Cellular uptake in single-cell suspension of nonproliferating human LNCAP cells expressing androgen receptor at 0.03 uCi/mL up to 2 hrs by gamma counting. The data set is classed as ADME, cell-based. Conditions: TDE = time-dependent effect; call rule not given here. Put shortly:
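Low-passage LNCaP held as single-cell suspension (non-proliferating) in RPMI-1640 with radioligand at 0.03 or 0.37 μCi/mL; whole-cell and nuclear radioactivity measured over time.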

Data set [4] deals with OVCAR-3. Description: Cytotoxicity against human OVCAR-3 cells expressing androgen receptor assessed as cell survival at 3 uCi/mL after 48 hrs. The data set is classed as functional. Put shortly:
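NIH:OVCAR-3 cells were grown for 48 h with the 125I-labelled compound, and survival was plotted against the extracellular concentration in μCi/mL.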

A short description of data set [5]: Chemical stability in RPMI-1640 serum-free medium assessed as compound hydrolysis at 12.2 uCi after 24 hrs by HPLC analysis. The data set is classed as physicochemical. The note with it: read-out: Activity.
The target in data set [6] is T1, Sex hormone-binding globulin (Homo sapiens, UniProt P04278).
T1 sequence (P04278 whole entry): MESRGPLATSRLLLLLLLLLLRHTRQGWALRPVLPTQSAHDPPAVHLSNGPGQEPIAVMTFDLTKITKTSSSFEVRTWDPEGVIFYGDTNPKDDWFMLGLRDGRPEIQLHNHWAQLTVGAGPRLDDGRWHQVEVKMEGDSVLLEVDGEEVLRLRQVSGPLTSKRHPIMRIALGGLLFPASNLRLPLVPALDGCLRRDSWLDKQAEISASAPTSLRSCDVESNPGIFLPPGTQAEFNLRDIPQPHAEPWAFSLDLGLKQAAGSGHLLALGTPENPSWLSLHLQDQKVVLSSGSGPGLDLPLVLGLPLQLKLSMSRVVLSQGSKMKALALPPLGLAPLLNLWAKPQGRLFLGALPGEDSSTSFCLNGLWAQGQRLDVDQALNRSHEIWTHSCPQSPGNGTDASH
Description: Binding affinity to human sex hormone binding globulin assessed as intact compound remaining at 10 to 20 uCi/mL after 60 mins by instant thin layer chromatography. In kind it is ADME. Conditions: read-out: Stability.

A short description of data set [7]: Chemical stability in phosphate buffer saline at 0.85 uCi after 1265 mins by HPLC analysis. In kind it is physicochemical.
Data set [8] is described as follows: Ratio of drug level in tumor to kidney in athymic NCr mouse xenografted with human OVCAR-3 cells at 180 uCi, ip administered 9 days after tumor implantation as six fractionated doses every 4 days measured after 1.5 hrs by gamma counting. In kind it is ADME, organism-based. Conditions: in vivo.
Data set [9] deals with T1, Sex hormone-binding globulin. Description: Binding affinity to human sex hormone binding globulin at 10 to 20 uCi/mL after 60 mins by instant thin layer chromatography. In kind it is ADME. Conditions: 1 h.
For data set [10], the system named is OVCAR-3. Description: Antitumor activity against human OVCAR-3 cells xenografted in athymic NCr mouse assessed as number of cancer cells in peritoneum at 180 uCi, ip administered 9 days after tumor implantation as six fractionated doses every 4 days measured after 2 weeks of last dose by gamma counting. In kind it is functional. Put shortly:
as §1

For data set [11], the target named is T2, Sex hormone-binding globulin (Oryctolagus cuniculus, UniProt P15196).
T2 sequence (P15196 whole entry): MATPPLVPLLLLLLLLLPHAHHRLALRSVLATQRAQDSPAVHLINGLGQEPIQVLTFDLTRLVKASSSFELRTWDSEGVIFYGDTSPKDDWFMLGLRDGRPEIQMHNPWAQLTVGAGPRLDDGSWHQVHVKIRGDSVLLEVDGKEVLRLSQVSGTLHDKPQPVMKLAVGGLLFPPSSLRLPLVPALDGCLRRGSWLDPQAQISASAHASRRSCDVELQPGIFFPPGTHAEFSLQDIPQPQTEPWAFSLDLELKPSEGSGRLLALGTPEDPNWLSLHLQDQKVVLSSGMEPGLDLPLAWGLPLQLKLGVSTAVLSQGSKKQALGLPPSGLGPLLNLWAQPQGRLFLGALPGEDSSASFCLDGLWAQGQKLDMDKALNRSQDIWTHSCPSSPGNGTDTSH
Kind of data set: Binding affinity to rabbit sex hormone binding globulin assessed as intact compound remaining at 10 to 20 uCi/mL after 60 mins by size-exclusion HPLC analysis. The data set is classed as ADME. The note with it: read-out: Stability. Put shortly: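 Radioligand incubated 60 min in rabbit serum; size-exclusion HPLC as for SHBG binding (phosphate/Na2SO4 pH 6.8, then CH3CN gradient) for SHBG-bound peak, with extracts run on C18 for intact compound.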
On the technique in general: Size exclusion chromatography separates by hydrodynamic size, large species first.

The nature of data set [12]: Ratio of drug level in tumor to spleen in athymic NCr mouse xenografted with human OVCAR-3 cells at 180 uCi, ip administered 9 days after tumor implantation as six fractionated doses every 4 days measured after 24 hrs by gamma counting. In kind it is ADME, organism-based. The note with it: in vivo.
Data set [13] relates to OVCAR-3. Description: Cellular uptake in human OVCAR-3 cells xenografted in athymic NCr mouse assessed per gram of cells at 180 uCi, ip administered 9 days after tumor implantation as six fractionated doses every 4 days measured after 12 days by gamma counting. In kind it is ADME, organism-based. The note with it: in vivo, 288 h. Put shortly:
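Mice treated with one, three or six ip doses; nonadherent OVCAR-3 cells lavaged at necropsy, 12 days after last of six doses, and counted; %ID/g decay-corrected; DNA-bound fraction measured.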

For data set [14], the system named is LNCaP. Description: Cytotoxicity against human LNCAP cells expressing androgen receptor assessed as drug level required to reduce viable cell count to 37% after 48 hrs. In kind it is functional. Put shortly:
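LNCaP human prostate cancer cells were grown for 48 h with the 125I-labelled compound in the medium, and cell survival was then determined. D37 was expressed as the extracellular concentration in μCi/mL.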

The target of the next data set is Albumin (Mus musculus, UniProt P07724). Kind of data set: Binding affinity to mouse serum albumin at 20 uCi after 60 mins by size-exclusion HPLC analysis. In kind it is ADME. Conditions: isolated protein, 1 h.
The subject of a further data set is Kidney. Kind of data set: Biodistribution in kidney of athymic NCr mouse xenografted with human OVCAR-3 cells assessed per gram of tissue at an average 39.5 uCi/dose, ip administered 9 days after tumor implantation as six fractionated doses every 4 days measured after 2 weeks of last dose by gamma counting. In kind it is ADME, organism-based. Conditions: in vivo, 336 h. Put shortly:
(§2)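 OVCAR-3-bearing and healthy athymic mice given fractionated ip doses on the six-dose every-4-days schedule; tissues, tumor and lavaged cells γ-counted at necropsy, %ID/g; DNA-bound 125I in cells measured as cpm/cell.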

The subject of another data set is Spleen. Description: Biodistribution in spleen of athymic NCr mouse xenografted with human OVCAR-3 cells assessed per gram of tissue at an average 39.5 uCi/dose, ip administered 9 days after tumor implantation as six fractionated doses every 4 days measured after 2 weeks of last dose by gamma counting. In kind it is ADME, organism-based. The note with it: in vivo, 336 h. Put shortly:
as §2

Chain of Albumin (P07724 whole entry): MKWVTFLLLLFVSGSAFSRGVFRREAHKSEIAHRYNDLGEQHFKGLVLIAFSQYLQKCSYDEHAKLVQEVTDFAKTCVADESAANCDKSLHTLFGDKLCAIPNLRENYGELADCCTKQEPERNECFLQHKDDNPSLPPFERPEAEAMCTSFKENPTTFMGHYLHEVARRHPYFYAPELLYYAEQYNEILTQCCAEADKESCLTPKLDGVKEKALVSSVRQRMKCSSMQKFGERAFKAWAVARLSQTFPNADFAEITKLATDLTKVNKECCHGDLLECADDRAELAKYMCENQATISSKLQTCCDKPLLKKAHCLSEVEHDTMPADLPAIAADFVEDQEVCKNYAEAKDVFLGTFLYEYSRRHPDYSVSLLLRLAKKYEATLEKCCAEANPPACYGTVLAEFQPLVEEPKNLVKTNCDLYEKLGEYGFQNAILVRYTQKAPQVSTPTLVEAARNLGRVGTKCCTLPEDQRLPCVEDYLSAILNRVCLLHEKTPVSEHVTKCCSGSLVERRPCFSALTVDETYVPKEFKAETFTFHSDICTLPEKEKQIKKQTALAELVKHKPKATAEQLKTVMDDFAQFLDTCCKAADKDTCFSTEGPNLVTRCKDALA

Turning to `C[C@]12CCC(=O)C[C@@H]1CC[C@@H]1[C@@H]2CC[C@]2(C)[C@@H](OC(=O)CCC(=O)O[C@H]3C[C@H](n4cc([125I])c(=O)[nH]c4=O)O[C@@H]3CO)CC[C@@H]12`, the Activity in the data set on OVCAR-3 [1] is reported as 70%; in [9] it was “Active”; in the data set on OVCAR-3 [10], 380000000. Moreover, the Drug uptake in data set [2] is 3.4%; with LNCaP [3], “tde”; with OVCAR-3 [13], 0.5 %ID. Moreover, the Survival in the data set with OVCAR-3 [4] is reported as 50%. The degraded at 24 h, 12.2 uCi in data set [5] was found to be 30%. The remaining at 1 h in [6] was more than 91%; in data set [11] it was more than 84%. Besides, the Stability result in data set [7] was “Stable”. Also, the values for the Ratio in [8] and in data set [12] were 0.9 and 27.4, respectively.

For the molecule `C[C@]12CCC(=O)C[C@@H]1CC[C@@H]1[C@@H]2CC[C@]2(C)[C@@H](OC(=O)CCC(=O)O[C@H]3C[C@H](n4cc([125I])c(=O)[nH]c4=O)O[C@@H]3COP(=O)(O)O)CC[C@@H]12`, the Activity is on record as 1.7 uCi/ml in the data set with LNCaP [14] and “Active” on Albumin. Also, the figures for the Drug uptake with Kidney and in the data set with Spleen were 0.013 %ID and 0.043 %ID, respectively.
